Here are results for six molecules from ChEMBL document CHEMBL1158367, “Cationic surfactants from lysine: synthesis, micellization and biological evaluation” (Eur J Med Chem, 2009).

≈ marks a conversion by molar mass, not a printed value. Calls of active or inactive are those of the source. No cut-off for these calls is given here.

In data set [1] the test system is Klebsiella pneumoniae. Put plainly: Antimicrobial activity against Klebsiella pneumoniae after 24 hrs. The class given is functional. The essentials:
(§1)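 MIC by agar dilution: compound incorporated in nutrient agar at 0.1–256 µg/mL, with poorly soluble surfactants predissolved in minimal DMF and a DMF-matched solvent control. Plates were seeded with nutrient broth starter culture and incubated at 37 °C. Growth was scored visually after 24 h; test medium pH 6.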

A further data set relates to Micrococcus luteus. The data set can be described thus: Antimicrobial activity against Micrococcus luteus after 24 hrs. The class given is functional. The essentials:
as §1

In data set [2] the test system is Escherichia coli. The data set can be described thus: Antimicrobial activity against Escherichia coli after 24 hrs. The data set is classed as functional. The essentials:
as §1

Data set [3] deals with Bordetella bronchiseptica. The data set can be described thus: Antimicrobial activity against Bordetella bronchiseptica after 24 hrs. The class given is functional. The essentials: as §1
In another data set the test system is Bacillus subtilis. Put plainly: Antimicrobial activity against Bacillus subtilis after 24 hrs. The data set is classed as functional. The essentials: as §1
Data set [4] relates to Staphylococcus epidermidis. The data set can be described thus: Antimicrobial activity against Staphylococcus epidermidis after 24 hrs. The class given is functional. The essentials: as §1
Data set [5] concerns Candida albicans. Put plainly: Antimicrobial activity against Candida albicans at […] after 24 hrs. The class given is functional, organism-based.
The test system of data set [6] is Escherichia coli. Put plainly: Antimicrobial activity against Escherichia coli at […] after 24 hrs. The data set is classed as functional, organism-based.
Data set [7] concerns Salmonella enterica subsp. enterica. Put plainly: Antimicrobial activity against Salmonella Typhimurium at […] after 24 hrs. Conditions: Salmonella enterica subsp. enterica serovar Typhimurium. The class given is functional, organism-based.
Data set [8] is described as follows: Critical micelle concentration by PGSE-NMR method. The class given is physicochemical. The essentials: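 Surfactant intradiffusion measured by PGSE-NMR, varying gradient strength, from alkyl-chain CH2 signal intensities, at 25 °C (50 °C for the palmitoyl analogue). CMC taken from fitting the two-site exchange model D_obs = p_mic·D_mic + (1−p_mic)·D_free to the descending part of D versus concentration.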

In data set [9] the test system is Klebsiella aerogenes. The data set can be described thus: Antimicrobial activity against Enterobacter aerogenes at […] after 24 hrs. The data set is classed as functional, organism-based.
For data set [10], the system named is Klebsiella pneumoniae. The data set can be described thus: Antimicrobial activity against Klebsiella pneumoniae at […] after 24 hrs. The class given is functional, organism-based.
Data set [11] relates to Bordetella bronchiseptica. The data set can be described thus: Antimicrobial activity against Bordetella bronchiseptica at […] after 24 hrs. The class given is functional, organism-based.
The subject of the next data set is Bacillus cereus. Put plainly: Antimicrobial activity against Bacillus cereus var. mycoides after 24 hrs. The class given is functional. The essentials: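 Agar dilution MIC: compounds incorporated into nutrient agar over 0.1–256 µg/mL; poorly soluble ones first dissolved in minimal DMF, then diluted into medium, with a DMF-supplemented solvent control. Inoculated from a nutrient broth starter culture to a final ca. 5 × […] CFU/mL. Incubated 24 h at 37 °C; growth scored visually against a compound-free control.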

Another data set deals with Staphylococcus aureus. Put plainly: Antimicrobial activity against Staphylococcus aureus after 24 hrs. The class given is functional. The essentials:
as §1

In a further data set the test system is Enterococcus hirae. Put plainly: Antimicrobial activity against Enterococcus hirae after 24 hrs. The class given is functional. The essentials: as §1
The nature of data set [12]: Toxicity in human erythrocytes assessed as hemolytic activity. The data set is classed as cell-based, Erythrocyte. The essentials: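 Erythrocytes washed three times in isotonic phosphate saline with 10 mmol/L glucose, pH 7.4, then exposed to surfactant for 10 min at room temperature with shaking and centrifuged. Supernatant A540 compared with water-lysed total-haemolysis controls. HC50 read from percent haemolysis versus concentration plots.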

Data set [13] deals with Serratia marcescens. Put plainly: Antimicrobial activity against Serratia marcescens at […] after 24 hrs. The data set is classed as functional, organism-based.
The next data set has as its system Mycolicibacterium phlei. Put plainly: Antimicrobial activity against Mycobacterium phlei after 24 hrs. The data set is classed as functional. The essentials: as §1
Data set [14] has as its system Pseudomonas aeruginosa. The data set can be described thus: Antimicrobial activity against Pseudomonas aeruginosa at […] after 24 hrs. The class given is functional, organism-based.
The subject of data set [15] is Pseudomonas aeruginosa. Put plainly: Antimicrobial activity against Pseudomonas aeruginosa after 24 hrs. The class given is functional. The essentials: as §1
In data set [16] the test system is Salmonella enterica subsp. enterica. Put plainly: Antimicrobial activity against Salmonella Typhimurium after 24 hrs. The data set is classed as functional, Salmonella enterica subsp. enterica serovar Typhimurium. The essentials: as §1
Data set [17] in a line: Toxicity against Daphnia magna after 24 hrs by immobility assay. The essentials:
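Daphnia magna acute test using laboratory-bred animals no older than 24 h. Medium pH 8.0, hardness 250 mg/L as CaCO3 (Ca/Mg 4/1), dark, 20 °C. Four groups of five per concentration, ten concentrations in geometric series. Immobility at 24 h plotted on log-probability paper; IC50 with 95% confidence ranges.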

For data set [18], the system named is Candida albicans. Put plainly: Antimicrobial activity against Candida albicans after 24 hrs. The class given is functional. The essentials:
as §1

In data set [19] the test system is Serratia marcescens. Put plainly: Antimicrobial activity against Serratia marcescens after 24 hrs. The class given is functional. The essentials:
as §1

The subject of data set [20] is Klebsiella aerogenes. Put plainly: Antimicrobial activity against Enterobacter aerogenes after 24 hrs. The data set is classed as functional. The essentials: as §1
A short description of data set [21]: Dissociation constant, pKa of the compound. The class given is physicochemical. The essentials: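 Apparent pKa calculated from pH measurements of surfactant solutions at concentrations that show antimicrobial activity.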

On to hexadecyl trimethyl ammonium bromide, for which the MIC (in general, the lowest concentration found to suppress growth) was 44 µM in the data set with Klebsiella pneumoniae [1]; 44 µM in the data set on Micrococcus luteus; 44 µM against Escherichia coli [2]; 20 µM in data set [3]; 44 µM against Bacillus subtilis; 10 µM in [4].

Take `CCCCCCCCCCCCCCCC(=O)NCCCC[C@H](N)C(=O)OC.Cl`: the result (with Candida albicans [5]; in the data set with Escherichia coli [6]; in data set [7]; with Klebsiella aerogenes [9]; in the data set with Klebsiella pneumoniae [10]; in data set [11]) was inactive. The outcome with Serratia marcescens [13] and in the data set on Pseudomonas aeruginosa [14] was inactive. Moreover, the MIC in the data set with Micrococcus luteus turned out to be 74 µM; against Bacillus cereus it was 148 µM; with Staphylococcus aureus, 148 µM; against Enterococcus hirae, 74 µM; against Bacillus subtilis, 148 µM; in the data set with Mycolicibacterium phlei it was 148 µM. This molecule also showed an MIC in [4] of 148 µM. This molecule came in with a CMC in data set [8] of 0.6 mM. In data set [12], the IC50 (in general, the concentration that inhibits the measured activity by half) came to 1450 µM.

On to `CCCCCCCCCCCC(=O)N[C@@H](CCCNC(=N)N)C(=O)OC`, for which the MIC came to 79 µM (≈ 29.3 µg/mL) against Klebsiella pneumoniae [1]; 39 µM (≈ 14.5 µg/mL) with Micrococcus luteus; 39 µM (≈ 14.5 µg/mL) with Bacillus cereus; 157 µM (≈ 58.2 µg/mL) in the data set with Escherichia coli [2]; 157 µM (≈ 58.2 µg/mL) against Pseudomonas aeruginosa [15]; 157 µM (≈ 58.2 µg/mL) in [16]. In addition, the MIC stood at 157 µM (≈ 58.2 µg/mL) in [3]; 39 µM (≈ 14.5 µg/mL) in the data set with Staphylococcus aureus; 39 µM (≈ 14.5 µg/mL) in the data set with Enterococcus hirae; 157 µM (≈ 58.2 µg/mL) in the data set with Bacillus subtilis; 39 µM (≈ 14.5 µg/mL) against Mycolicibacterium phlei; 157 µM (≈ 58.2 µg/mL) against Candida albicans [18]. For the same molecule, the MIC turned out to be 315 µM (≈ 117 µg/mL) with Serratia marcescens [19], 20 µM (≈ 7.41 µg/mL) in data set [4] and 157 µM (≈ 58.2 µg/mL) against Klebsiella aerogenes [20]. Moreover, the values for the IC50 in data set [17] and in [12] were 36 µM and 150 µM, respectively.

On to `CCCCCCCCCCCCCC(=O)NCCCC[C@H](N)C(=O)OC.Cl`, for which the result (in the data set with Candida albicans [5]; in data set [7]; in the data set with Klebsiella aerogenes [9]; in the data set with Klebsiella pneumoniae [10]; in data set [11]; in the data set with Serratia marcescens [13]) was inactive. Also, in the data set with Pseudomonas aeruginosa [14], the outcome was inactive. Moreover, the MIC in the data set with Micrococcus luteus, with Bacillus cereus, in the data set on Escherichia coli [2], against Staphylococcus aureus, in the data set with Enterococcus hirae and against Bacillus subtilis was 157 µM throughout. For the same molecule, the MIC with Mycolicibacterium phlei amounted to 78 µM; in data set [4] it was 157 µM. In data set [8], this molecule showed a CMC of 1.6 mM. The IC50 in [17] amounted to 7.3 µM; in [12], 1230 µM. The pKa (commonly the pH at which an ionisable group is half protonated) in data set [21] was 7.8.

As for `CCCCCCCCCCCC(=O)N[C@@H](CCCCN)C(=O)OC`, the MIC is 85 µM (≈ 29.1 µg/mL) in the data set with Klebsiella pneumoniae [1]; 11 µM (≈ 3.77 µg/mL) against Micrococcus luteus; 42 µM (≈ 14.4 µg/mL) in the data set on Escherichia coli [2]; 169 µM (≈ 57.9 µg/mL) with Pseudomonas aeruginosa [15]; 85 µM (≈ 29.1 µg/mL) in [16]; 42 µM (≈ 14.4 µg/mL) in data set [3]. For the same molecule, the MIC against Staphylococcus aureus was 85 µM (≈ 29.1 µg/mL); in the data set with Bacillus subtilis it was 42 µM (≈ 14.4 µg/mL); against Serratia marcescens [19], 338 µM (≈ 116 µg/mL); in [4], 42 µM (≈ 14.4 µg/mL); with Klebsiella aerogenes [20], 157 µM (≈ 53.8 µg/mL). Further, the IC50 in data set [12] is 199 µM.

Take `CCCCCCCCCCCC(=O)NCCCC[C@H](N)C(=O)OC.Cl`: the MIC against Klebsiella pneumoniae [1] came to 338 µM; against Micrococcus luteus, 338 µM; in the data set on Bacillus cereus it was 169 µM; against Escherichia coli [2] it was 169 µM; against Staphylococcus aureus it was 338 µM; with Enterococcus hirae, 338 µM. Also, the MIC stood at 338 µM with Bacillus subtilis, 169 µM against Mycolicibacterium phlei, 169 µM against Candida albicans [18] and 169 µM in data set [4]. Moreover, the result (in data set [7]; in the data set with Klebsiella aerogenes [9]; in data set [11]; in the data set on Serratia marcescens [13]; with Pseudomonas aeruginosa [14]) was inactive. The molecule also had a CMC in data set [8] of 5.5 mM. Moreover, the IC50 in [17] was 32 µM; in data set [12], 391 µM. This molecule also gave a pKa in data set [21] of 8.2.
